# Experimental data as given in ChEMBL document CHEMBL4680237, “In situ click chemistry-based rapid discovery of novel HIV-1 NNRTIs by exploiting the hydrophobic channel and tolerant regions of NNIBP” (Eur J Med Chem, 2020).
# Tests used:
# [1] = target: Human immunodeficiency virus type 1 reverse transcriptase (Human immunodeficiency virus 1) (UniProt Q72547); experiment: Inhibition of HIV-1 reverse transcriptase assessed as reduction in biotin-dUTP incorporation in to cDNA chain at 0.267 uM in presence of DIG-dUTP, biotin-dUTP and dTTP measured after 1 hr by ELISA relative to control
# Summary of the method: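 ELISA for HIV-1 RT: enzyme with reconstituted template, DIG-dUTP, biotin-dUTP and dTTP in buffer ± inhibitor, 1 h at 37°C. Product captured on streptavidin-coated plate 2 h at 37°C, then anti-DIG-POD 1 h at 37°C, ABTS substrate, OD405. % inhibition calculated from OD with/without inhibitor and without RT.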
# [2] = tested on: Human immunodeficiency virus 1; experiment: Antiviral activity against HIV1 3B infected in human MT4 cells assessed as reduction in virus-induced cell death incubated for 5 days by MTT assay; type: functional, organism-based; conditions: Human immunodeficiency virus 1, 3B, MT4, 120 h
# Summary of the method: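 MT-4 cells (6×10^5 cells/mL) infected with HIV-1 at 100-300 CCID50; serial 5-fold compound dilutions added at infection, triplicate wells. After 5 days, viability was read by MTT at 540 and 690 nm, using the median absorbance of three wells. EC50 is the concentration giving 50% protection against virus cytopathic effect.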
# [3] = tested on: Human immunodeficiency virus 1; experiment: Antiviral activity against HIV1 RES056 infected in human MT4 cells assessed as reduction in virus-induced cell death incubated for 5 days by MTT assay; type: functional, organism-based; conditions: Human immunodeficiency virus 1, RES056, MT4, 120 h
# Summary of the method: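 MT-4 cells (6×10^5 cells/mL) infected with HIV-1 at 100-300 CCID50; serial 5-fold compound dilutions added at infection, triplicate wells. After 5 days, viability was read by MTT at 540 and 690 nm, using the median absorbance of three wells.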
# [4] = Cytotoxicity against human MT4 cells assessed as reduction in cell viability after 5 days by MTT assay; type: cell-based; conditions: time 5 day
# Summary of the method: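 Mock-infected MT-4 cells (6×10^5 cells/mL) were run in parallel with serial 5-fold compound dilutions in triplicate wells. After 5 days, viability was read by MTT (540/690 nm) as the median of three wells. CC50 is the concentration reducing OD540 of the mock-infected control by 50%.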
# [5] = Selectivity index, ratio of CC50 for cytotoxicity against human MT4 cells to EC50 for antiviral activity against HIV1 3B infected in human MT4 cells; type: toxicity, cell-based; conditions: read-out: Ratio CC50/EC50
# Summary of the method: (§1)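 SI computed as CC50 in mock-infected MT-4 cells divided by EC50 against the given HIV-1 strain, both from the 5-day MTT assay.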
# [6] = Selectivity index, ratio of CC50 for cytotoxicity against human MT4 cells to EC50 for antiviral activity against HIV1 RES056 infected in human MT4 cells; type: toxicity, cell-based; conditions: read-out: Ratio CC50/EC50; summary of the method: as §1
SMILES,inhibition [1] [%],EC50 [2] [µM],EC50 [3] [µM],CC50 at 120 h [4] [µM],selectivity ratio [5],selectivity ratio [6]
Cc1cc(C#N)cc(C)c1Oc1nc(Nc2ccc(C#N)cc2)nc(N)c1Br [ETRAVIRINE],32.7,0.0051,,> 4.59,> 889,> 101
Cc1cc(C#N)cc(C)c1Oc1nc(NC2CCN(Cc3cn(Cc4ccc(C#N)cc4)nn3)CC2)nc2ccsc12,,0.209,18.1,110,525,6
Cc1cc(C#N)cc(C)c1Oc1nc(NC2CCN(Cc3cn(Cc4ccccc4C#N)nn3)CC2)nc2ccsc12,50.3,0.00664,2.91,16.2,2440,6
Cc1cc(C#N)cc(C)c1Oc1nc(NC2CCN(C(=O)c3cn(CC(=O)Nc4ccccc4)nn3)CC2)nc2ccsc12,80.2,,,,,
Cc1cc(-c2cn(Cc3ccc(Cl)cc3)nn2)cc(C)c1Oc1nc(NC2CCN(Cc3ccc(S(N)(=O)=O)cc3)CC2)nc2ccsc12,70.8,0.0313,> 3.4,3.39,108,< 1
Cc1cc(-c2cn(CCc3ccsc3)nn2)cc(C)c1Oc1nc(NC2CCN(Cc3ccc(S(N)(=O)=O)cc3)CC2)nc2ccsc12,72.5,0.0211,6.19,11.7,552,1.88
Cc1cc(C#N)cc(C)c1Oc1nc(NC2CCN(Cc3cn(Cc4ccccc4[N+](=O)[O-])nn3)CC2)nc2ccsc12,51.9,0.00612,1.17,7.66,1250,7
Cc1cc(C#N)cc(C)c1Oc1nc(NC2CCN(Cc3cn(CC(=O)N4CCOCC4)nn3)CC2)nc2ccsc12,69.7,0.00438,4.46,> 212,> 48500,> 48
Cc1cc(C#N)cc(C)c1Oc1nc(NC2CCN(Cc3ccc(S(N)(=O)=O)cc3)CC2)nc2ccsc12,44,,0.0306,> 227,> 159000,> 7420
Cc1cc(C#N)cc(C)c1Oc1nc(NC2CCN(Cc3cn(Cc4ccc(C(N)=O)cc4)nn3)CC2)nc2ccsc12,66.6,0.00328,0.481,> 210,> 64100,> 437
Cc1ccccc1Cn1cc(C(=O)N2CCC(Nc3nc(Oc4c(C)cc(C#N)cc4C)c4sccc4n3)CC2)nn1,75.8,,,,,
O=C1Nc2ccc(Cl)cc2[C@@](C#CC2CC2)(C(F)(F)F)O1 [EFAVIRENZ],,0.0047,,> 6.38,,
Cc1ccnc2c1NC(=O)c1cccnc1N2C1CC1 [NEVIRAPINE],,0.163,> 9.51,> 9.51,> 58,
Cc1cc(-c2cn(CC(=O)N3CCCC3)nn2)cc(C)c1Oc1nc(NC2CCN(Cc3ccc(S(N)(=O)=O)cc3)CC2)nc2ccsc12,74,0.0258,6.05,17.6,682,3
Cc1ccc(Cn2cc(CN3CCC(Nc4nc(Oc5c(C)cc(C#N)cc5C)c5sccc5n4)CC3)nn2)cc1,46.1,0.00726,> 4.72,4.72,650,< 1
Cc1cc(C#N)cc(C)c1Oc1nc(NC2CCN(Cc3cn(Cc4ccc(S(N)(=O)=O)cc4)nn3)CC2)nc2ccsc12,42,0.00535,0.67,20.7,3880,31

# Further lines, with some results ahead:
inhibition [1] [%],SMILES,EC50 [2] [µM],EC50 [3] [µM],CC50 at 120 h [4] [µM],selectivity ratio [5],selectivity ratio [6]
75.6,Cc1cc(C#N)cc(C)c1Oc1nc(NCCc2cn(Cc3ccccc3Cl)nn2)nc2ccsc12,,,,,
60.1,Cc1cc(C#N)cc(C)c1Oc1nc(NC2CCN(Cc3cn(CC(=O)Nc4ccc(S(C)(=O)=O)cc4)nn3)CC2)nc2ccsc12,0.00666,1.99,19.8,2970,10
44.8,Cc1ccccc1Cn1cc(CN2CCC(Nc3nc(Oc4c(C)cc(C#N)cc4C)c4sccc4n3)CC2)nn1,,,,,
89.1,Cc1cc(C#N)cc(C)c1Oc1nc(NCCc2cn(Cc3ccccc3[N+](=O)[O-])nn2)nc2ccsc12,,,,,
57.1,Cc1cc(C#N)cc(C)c1Oc1nc(NC2CCN(Cc3cn([C@H]4C[C@H](n5cc(C)c(=O)[nH]c5=O)O[C@@H]4CO)nn3)CC2)nc2ccsc12,0.0829,10.6,149,1800,14
71.1,Cc1cc(C#N)cc(C)c1Oc1nc(NCCc2cn(Cc3ccc(C(N)=O)cc3)nn2)nc2ccsc12,,,,,
71.8,Cc1cc(C#N)cc(C)c1Oc1nc(NC2CCN(C(=O)c3cn(CC(=O)N4CCOCC4)nn3)CC2)nc2ccsc12,,,,,
72.4,Cc1cc(C#N)cc(C)c1Oc1nc(NCCc2cn(Cc3ccc(S(N)(=O)=O)cc3)nn2)nc2ccsc12,,,,,
91.8,Cc1cccc(Cn2cc(CCNc3nc(Oc4c(C)cc(C#N)cc4C)c4sccc4n3)nn2)c1,,,,,
86.7,Cc1cc(C#N)cc(C)c1Oc1nc(NCCc2cn(CC(=O)N3CCOCC3)nn2)nc2ccsc12,,,,,
